For 13 compounds, IC50 and Activity results are on record in ChEMBL document CHEMBL2046427, “Nonhematotoxic naphthalene diimide modified by polyamine: synthesis and biological evaluation” (J Med Chem, 2012).

One assay relates to K562. Put plainly: Cytotoxicity against human K562 cells after 48 hrs by MTT assay. Type of assay: functional, cell-based. As to conditions: K562, 48 h. The procedure, abridged:
(§1)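 MTT conversion assay at 37 °C, 5% CO₂. […] Inhibition relative to untreated cells as 100%; IC50 by linear regression, mean of three independent experiments.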

Assay [1] deals with HepG2. As to the kind of experiment: Cytotoxicity against human HepG2 cells after 48 hrs by MTT assay. Type of assay: functional, cell-based. As to conditions: HepG2, 48 h. In short, it runs like this: as §1
For orientation: Tetrazolium assays rely on reduction of a dye to a coloured formazan, in cell work by metabolically active cells.

The test system of a further assay is MDA-MB-231. As to the kind of experiment: Cytotoxicity against human MDA-MB-231 cells after 48 hrs by MTT assay. In kind it is functional, cell-based. Conditions: MDA-MB-231, 48 h. In short, it runs like this: as §1
Assay [2] concerns HepG2. Put plainly: Cytotoxicity against human HepG2 cells assessed as cell nuclear shrinkage after 48 hrs by Hoechst 33342-based fluorescence-based high-content screening assay. In kind it is functional. The procedure, abridged: (§2)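 HepG2 seeded 5 × 10³/well; after 12 h treated at 1, 5, 10, 15 and 30 μM for 48 h. Multiparameter cytotoxicity kit staining imaged by high-content screening: Hoechst 33342 for nuclear morphology, permeability dye (green nuclei) for membrane integrity, mitochondrial potential dye, and a weak-base dye for lysosomal mass/pH.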

In assay [3] the test system is HepG2. As to the kind of experiment: Cytotoxicity against human HepG2 cells assessed as decrease in mitochondrial membrane potential after 48 hrs by fluorescence-based high-content screening assay. In kind it is functional, cell-based. In short, it runs like this: as §2
Assay [4] has as its system HepG2. Put plainly: Cytotoxicity against human HepG2 cells assessed as acruement in lysosomal mass/pH after 48 hrs by fluorescence-based high-content screening assay. Type of assay: functional, cell-based. The procedure, abridged:
as §2

Assay [5] has as its system HepG2. Put plainly: Cytotoxicity against human HepG2 cells assessed as mitochondrial permeability augmentation after 48 hrs by fluorescence-based high-content screening assay. In kind it is functional, cell-based. In short, it runs like this:
as §2

For another assay, the system named is HCT-116. As to the kind of experiment: Cytotoxicity against human HCT116 cells after 48 hrs by MTT assay. In kind it is functional, cell-based. As to conditions: HCT-116, 48 h. In short, it runs like this: as §1
In assay [6] the test system is HepG2. Put plainly: Cytotoxicity against human HepG2 cells assessed as mitochondrial permeability augmentation at 1 to 30 uM after 48 hrs by fluorescence-based high-content screening assay. Type of assay: functional, cell-based. In short, it runs like this:
as §2

Assay [7] concerns HepG2. Put plainly: Cytotoxicity against human HepG2 cells assessed as cell nuclear shrinkage at 1 to 30 uM after 48 hrs by Hoechst 33342-based fluorescence-based high-content screening assay. Type of assay: functional. In short, it runs like this:
as §2

Assay [8] concerns HepG2. Put plainly: Cytotoxicity against human HepG2 cells assessed as decrease in mitochondrial membrane potential at 1 to 30 uM after 48 hrs by fluorescence-based high-content screening assay. In kind it is functional, cell-based. In short, it runs like this: as §2
The subject of assay [9] is HepG2. Put plainly: Cytotoxicity against human HepG2 cells assessed as acruement in lysosomal mass/pH at 1 to 30 uM after 48 hrs by fluorescence-based high-content screening assay. In kind it is functional, cell-based. In short, it runs like this: as §2

Activity calls are given as the source filed them. No cut-off for these calls is given here.

As to `NCCCNCCCCNCCCN1C(=O)c2cccc3c(-c4ccccc4)ccc(c23)C1=O`, the half-maximal inhibitory concentration (IC50) was 14.2 µM with K562, 15.8 µM in the assay with HepG2 [1] and 14.5 µM in the assay with MDA-MB-231.
For `NCCCCNCCCCNCCCCN1C(=O)c2ccc3c4c(ccc(c24)C1=O)C(=O)N(CCCCNCCCCNCCCCN)C3=O`, the IC50 is 28 µM in the assay on K562, greater than 50 µM in the assay on HepG2 [1] and greater than 50 µM with MDA-MB-231.
Turning to `NCCCNCCCCN1C(=O)c2ccc3c4c(ccc(c24)C1=O)C(=O)N(CCCCNCCCN)C3=O`, the IC50 with K562 was determined as 21.2 µM; in the assay on HepG2 [1] it was 33.3 µM; in the assay on MDA-MB-231, 20.2 µM.
With `CN(C)CCN1C(=O)c2cccc3c(-c4ccccc4)ccc(c23)C1=O`, the Activity result with HepG2 [2], with HepG2 [3], in the assay on HepG2 [4] and with HepG2 [5] was “Dose-dependent effect” in each case. In addition, the results for the IC50 in the assay on K562, in the assay on HepG2 [1] and in the assay on MDA-MB-231 were greater than 50 µM, 37 µM and 39.2 µM, respectively.
With `NCCCCNCCCCN1C(=O)c2ccc3c4c(ccc(c24)C1=O)C(=O)N(CCCCNCCCCN)C3=O`, the IC50 in the assay on K562 was 41 µM; in the assay with HepG2 [1], 43.8 µM; with MDA-MB-231, 27.6 µM.
As for `NCCCCNCCCCNCCCCN1C(=O)c2cccc3c(-c4ccccc4)ccc(c23)C1=O`, the IC50 amounted to 14.2 µM in the assay with K562, 32.1 µM in the assay with HepG2 [1] and 19.1 µM with MDA-MB-231.
Turning to `NCCCNCCCNCCCN1C(=O)c2ccc(-c3ccc4c(c3)C(=O)N(CCCNCCCNCCCN)C4=O)cc2C1=O`, the IC50 in the assay on HepG2 [1], in the assay with MDA-MB-231 and with HCT-116 was greater than 50 µM in each case.
Take `NCCCNCCCN1C(=O)c2ccc3c4c(ccc(c24)C1=O)C(=O)N(CCCNCCCN)C3=O`: the half-maximal inhibitory concentration (IC50) turned out to be 1.01 µM in the assay on K562, 2.83 µM in the assay on HepG2 [1], 2.95 µM with MDA-MB-231 and 5.02 µM with HCT-116.
As for `NCCCCNCCCCNCCCCN1C(=O)c2ccc(-c3ccc4c(c3)C(=O)N(CCCCNCCCCNCCCCN)C4=O)cc2C1=O`, the outcome in the assay on HepG2 [6], in the assay on HepG2 [7], in the assay with HepG2 [8] and with HepG2 [9] was inactive. Moreover, the 50% inhibitory concentration (IC50) in the assay with HepG2 [1], with MDA-MB-231 and in the assay with HCT-116 was greater than 50 µM throughout.
Consider `NCCCNCCCNCCCN1C(=O)c2ccc3c4c(ccc(c24)C1=O)C(=O)N(CCCNCCCNCCCN)C3=O`, for which the IC50 was 21.2 µM in the assay on K562, 48.5 µM in the assay with HepG2 [1] and 18 µM in the assay with MDA-MB-231.
For `NCCCCNCCCCN1C(=O)c2cccc3c(-c4ccccc4)ccc(c23)C1=O`, the IC50 in the assay with K562 was determined as 14.4 µM; in the assay on HepG2 [1] it was 17.1 µM; with MDA-MB-231, 19.2 µM.
The matching figures for `NCCCNCCCNCCCN1C(=O)c2cccc3c(-c4ccccc4)ccc(c23)C1=O`: 14.4 µM, 15.6 µM and 14.6 µM.
On to `NCCCNCCCCNCCCN1C(=O)c2ccc(-c3ccc4c(c3)C(=O)N(CCCNCCCCNCCCN)C4=O)cc2C1=O`, for which the IC50 in the assay on HepG2 [1] and in the assay on MDA-MB-231 was greater than 50 µM throughout.

In general, IC50 refers to the midpoint of a concentration-inhibition curve. Read a low IC50 as higher potency.
